Assay results taken from publication PMC7396962 (Xenobiotica; the fate of foreign compounds in biological …, 2020).
≈ marks a conversion by molar mass, not a printed value.

Tests used:
[1] = tested on: recombinant human UGT isoforms; test: Reaction phenotyping with twelve recombinant UGT isoforms; format: in vitro ADME
UGT1A9 = target: T1, UGT1A9 (Homo sapiens, UniProt O60656); format: in vitro ADME; settings: panel of HLMs (n = 9), substrate 10 μM, p = 0.015
T1 sequence (O60656 26-530): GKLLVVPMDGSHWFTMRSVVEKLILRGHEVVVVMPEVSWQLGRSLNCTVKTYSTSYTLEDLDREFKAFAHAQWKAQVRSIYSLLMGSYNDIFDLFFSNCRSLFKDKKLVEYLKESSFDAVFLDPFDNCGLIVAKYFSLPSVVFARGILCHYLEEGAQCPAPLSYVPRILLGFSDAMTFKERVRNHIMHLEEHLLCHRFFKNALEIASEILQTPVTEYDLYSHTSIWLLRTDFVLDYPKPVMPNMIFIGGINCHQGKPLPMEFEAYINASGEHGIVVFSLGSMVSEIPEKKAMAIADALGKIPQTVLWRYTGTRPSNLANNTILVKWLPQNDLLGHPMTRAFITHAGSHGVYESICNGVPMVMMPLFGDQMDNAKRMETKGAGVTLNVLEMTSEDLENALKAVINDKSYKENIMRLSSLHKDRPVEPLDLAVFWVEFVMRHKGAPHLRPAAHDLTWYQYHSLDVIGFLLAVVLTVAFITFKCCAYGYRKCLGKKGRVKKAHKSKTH
How it was run: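 Test compound (10 μM) glucuronidated in each of nine individual human liver microsomes (1 mg/mL) with UDPGA and alamethicin, pH 7.4, 37 °C for 60 min. Rates regressed linearly against each donor's propofol O-glucuronidation activity; correlation coefficient r reported, p < 0.05 significant.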

MRP4 = target: T2, MRP4 (Homo sapiens, UniProt O15439); test: Glucuronide excretion in HeLa1A1 cells with knock-down of MRP4; format: cell-based; settings: knock-down of MRP4 transporter
T2 sequence (O15439 1-1325): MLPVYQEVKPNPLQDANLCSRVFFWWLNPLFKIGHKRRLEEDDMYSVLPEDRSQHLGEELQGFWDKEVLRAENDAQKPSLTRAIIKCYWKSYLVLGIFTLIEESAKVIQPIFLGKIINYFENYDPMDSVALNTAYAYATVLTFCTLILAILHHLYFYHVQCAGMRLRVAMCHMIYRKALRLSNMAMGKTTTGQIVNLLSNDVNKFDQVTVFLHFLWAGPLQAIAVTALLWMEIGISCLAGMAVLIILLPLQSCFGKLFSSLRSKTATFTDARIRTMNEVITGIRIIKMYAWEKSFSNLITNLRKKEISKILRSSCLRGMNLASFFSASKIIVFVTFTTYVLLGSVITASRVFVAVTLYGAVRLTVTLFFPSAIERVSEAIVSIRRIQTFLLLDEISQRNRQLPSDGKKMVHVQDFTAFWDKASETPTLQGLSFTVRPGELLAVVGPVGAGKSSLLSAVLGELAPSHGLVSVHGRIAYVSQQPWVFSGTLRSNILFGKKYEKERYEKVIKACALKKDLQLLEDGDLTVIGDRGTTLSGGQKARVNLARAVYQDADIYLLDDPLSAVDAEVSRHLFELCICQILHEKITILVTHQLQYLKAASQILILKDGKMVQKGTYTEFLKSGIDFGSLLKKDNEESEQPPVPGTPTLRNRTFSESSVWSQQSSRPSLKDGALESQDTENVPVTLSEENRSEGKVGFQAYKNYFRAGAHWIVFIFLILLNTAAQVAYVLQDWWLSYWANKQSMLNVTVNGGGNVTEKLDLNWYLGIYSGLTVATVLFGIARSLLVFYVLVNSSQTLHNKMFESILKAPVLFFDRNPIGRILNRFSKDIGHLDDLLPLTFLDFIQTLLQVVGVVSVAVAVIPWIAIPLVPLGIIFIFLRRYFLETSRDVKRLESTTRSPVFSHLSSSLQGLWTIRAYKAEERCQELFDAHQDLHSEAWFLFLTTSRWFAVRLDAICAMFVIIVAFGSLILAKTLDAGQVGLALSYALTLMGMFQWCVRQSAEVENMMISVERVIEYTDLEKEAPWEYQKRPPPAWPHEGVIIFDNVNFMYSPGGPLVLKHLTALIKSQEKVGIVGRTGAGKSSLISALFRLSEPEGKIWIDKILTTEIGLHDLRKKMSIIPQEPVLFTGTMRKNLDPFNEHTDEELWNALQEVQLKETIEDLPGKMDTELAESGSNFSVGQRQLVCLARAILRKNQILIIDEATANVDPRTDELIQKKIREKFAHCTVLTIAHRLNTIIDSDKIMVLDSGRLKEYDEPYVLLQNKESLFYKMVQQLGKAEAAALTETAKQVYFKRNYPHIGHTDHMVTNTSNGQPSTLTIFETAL
How it was run: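 HeLa1A1 cells at ~50% confluence transiently transfected with transporter shRNA plasmid (10 μg/mL); medium replaced at 6 h; scrambled shRNA as control. At confluence cells washed and incubated with test compound in HBSS. Extracellular glucuronide sampled over 2 h and intracellular glucuronide measured at the end. ER = V·dC/dt, CLapp = ER/Ci, fmet calculated; triplicate.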

human carboxylesterase 2 = settings: ref Li et al., 2015, cited from earlier work
PPAR-γ = settings: ref Ma et al., 2016; cited from earlier work
[2] = tested on: Hep3B hepatocellular carcinoma cell line; settings: cited from earlier work
[3] = rat, in vivo, cited from earlier work
[4] = rat, in vivo; cited from earlier work
human UGT1A1 = settings: cited from earlier work

In the case of `CC(C)=CCC/C(C)=C/Cc1cc(-c2coc3cc(O)ccc3c2=O)ccc1O` [CA, Corylifol A], the “catalytic activity to CA-glucuronidation” value ([1]; UGT1A1, 1A7, 1A8 and 1A9) is reported as “strong catalytic activity”, the “catalytic activity to CA-glucuronidation” value ([1]; UGT1A3, 1A4, 2B4 and 2B7) is reported as “weak catalytic activity” and the “correlation (r) between CA-7-O-glucuronidation and propofol-O-glucuronidation” value (UGT1A9) is reported as 0.771. The “fmet value of CA” value (MRP4) was “significant decrease”, the IC50 (human carboxylesterase 2; read-out: IC50, human carboxylesterase 2) was 620 nM and the Ki (human carboxylesterase 2; read-out: Ki, human carboxylesterase 2) was 870 nM. The “in vitro PPAR-γ activation” value (PPAR-γ) was “PPAR-γ activation”, the “IC50, cytotoxic activity” value [2] was 13.5 µg/mL (≈ 34.6 µM) and the “maximal plasma concentration (Cmax) of CA” value ([3]; 2 g/kg) was 8.87 ng/mL. The “Cmax of CA” value ([3]; po, 1.2 g/kg) was 1.70 ng/mL, the “distribution concentrations of CA at different nuclei” value [4] was 260.63 to 493.29 ng·h/g and the IC50 (human UGT1A1) was 650 nM. The Ki (human UGT1A1) was 790 nM.
